Measurements reported in ChEMBL document CHEMBL1132212, “Structure-activity relationship of small-sized HIV protease inhibitors containing allophenylnorstatine” (J Med Chem, 1999).

Experiments:
[1] = Bioavailability in rat after i.d. administration; format: ADME, organism-based; settings: in vivo
In short: (§1)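 Three male Sprague–Dawley rats (300–400 g) per compound were anesthetized and dosed at 10 mg/kg in 50% PEG. Dosing was iv via the femoral vein or id by tube into the duodenum. Plasma was extracted with internal standard and analyzed by C18 HPLC with UV at 210 nm. Analysis was noncompartmental; F was calculated from id vs iv AUC. Values are mean ± SEM.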

[2] = biological target: Human immunodeficiency virus type 1 protease (Human immunodeficiency virus 1) (UniProt Q72874); experiment: Inhibition of recombinant HIV-1 protease (NY-5) using 5 uM
[3] = Time of maximum plasma concentration (Tmax) was determined in rats after intraduodenal administration of the drug.; format: ADME, organism-based; settings: rat; in short: as §1
[4] = Maximum plasma concentration (Cmax) was determined in rats after intraduodenal administration of the drug; format: ADME, organism-based; parameters: route intraduodenal; settings: rat; in short: as §1
[5] = Toxic concentration was determined for CEM-SS cells; format: toxicity, cell-based; settings: human, read-out: TC50 (the source's name)
In short: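 CEM-SS cells (2.5 × 10^4 cells/mL) were exposed to compound in RPMI-1640 with 10% FCS and gentamicin for 6 days at 37 °C in 5% CO2. Viability was read by XTT staining, and TC50 was taken as the mean of duplicates.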

[6] = biological target: Human immunodeficiency virus type 1 protease (Human immunodeficiency virus 1) (UniProt Q72874); experiment: Inhibition of recombinant HIV-1 protease (NY-5) using 50 nM
In short: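 Recombinant HIV-1 protease (NY5 sequence) was expressed in E. coli and purified. It was preincubated with inhibitor in DMSO for 5 min at 37 °C in MES–NaOH pH 6.0 with DTT and EDTA. Substrate H-SQNYPIV-OH was then added for 60 min at 37 °C, and the reaction was stopped with TFA. The PIV product was measured by reverse-phase HPLC at 215 nm against a synthetic standard.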

[7] = biological target: Human immunodeficiency virus type 1 protease (Human immunodeficiency virus 1, UniProt Q72874); experiment: Inhibition of recombinant HIV-1 protease (NY-5)
CEM-SS = experiment: Antiviral activity was determined based on inhibition of HIV-1 IIIB induced cytopathic effects in CEM-SS cells in vitro using tetrazolium reagent.; format: functional, cell-based; settings: Homo sapiens
In short: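 CEM-SS cells (2.5 × 10^4 cells/mL) were cultured with HIV-1 IIIB and compound in RPMI-1640 with 10% FCS and gentamicin for 6 days at 37 °C in 5% CO2. The virus titer was set to kill all cells by day 6. Cytopathic effect was read by XTT staining, and IC50 was taken as the mean of duplicates.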

[8] = Plasma half life was determined in rats after intravenous administration of the drug.; format: ADME, organism-based; settings: rat; in short: as §1
Canis familiaris [9] = experiment: Area under curve (AUC) was determined in fasted dogs after oral administration of 25 mg/kg of the compound; format: ADME, organism-based, Canis lupus familiaris; parameters: dose 25 mg/kg, route oral; settings: dog, in vivo
In short: (§2)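 Male beagles (7–10 kg) were assigned six per group. Each received 25 mg/kg from a 12.5 mg/mL solution in 50% PEG-in-water, either as an iv bolus via the cephalic vein or by oral gavage, fed or fasted overnight. Plasma was measured by HPLC. Analysis was noncompartmental: trapezoidal AUC, terminal-slope t1/2, CL = dose/AUC, Vdss from AUMC/AUC, and F from oral vs iv AUC. Values are mean ± SEM.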

[10] = Plasma clearance rate (CL) was determined in dogs after intravenous administration of 25 mg/kg of the compound.; format: ADME, organism-based, Canis lupus familiaris; parameters: dose 25 mg/kg, route intravenous; settings: dog; in short: as §2
Canis familiaris [11] = experiment: Area under curve (AUC) was determined in dogs fed after oral administration of 25 mg/kg of the compound; format: ADME, organism-based, Canis lupus familiaris; parameters: dose 25 mg/kg, route oral; settings: dog, in vivo; in short: as §2
[12] = Maximum plasma concentration (Cmax) was determined in fasted dogs after oral administration of 25 mg/kg of the compound.; format: ADME, organism-based, Canis lupus familiaris; parameters: dose 25 mg/kg, route oral; settings: dog; in short: as §2
[13] = Percent bioavailability (F%) was determined in fasted dogs after oral administration of 25 mg/kg of the compound.; format: ADME, organism-based, Canis lupus familiaris; settings: dog, in vivo; in short: as §2
Canis familiaris [14] = experiment: Area under curve (AUC) was determined in dogs fed after intravenous administration of 25 mg/kg of the compound; format: ADME, organism-based, Canis lupus familiaris; parameters: dose 25 mg/kg, route intravenous; settings: dog, in vivo; in short: as §2
[15] = Maximum plasma concentration (Cmax) was determined in dogs fed after oral administration of 25 mg/kg of the compound.; format: ADME, organism-based, Canis lupus familiaris; parameters: dose 25 mg/kg, route oral; settings: dog; in short: as §2
[16] = Time of maximum plasma concentration (Tmax) was determined in dogs fed after oral administration of 25 mg/kg of the compound.; format: ADME, organism-based, Canis lupus familiaris; parameters: dose 25 mg/kg, route oral; settings: dog; in short: as §2
[17] = Plasma half life was determined in dogs after intravenous administration of 25 mg/kg of the compound.; format: ADME, organism-based, Canis lupus familiaris; parameters: dose 25 mg/kg, route intravenous; settings: dog; in short: as §2
[18] = Volume of distribution (Vdss) was determined in dogs after intravenous administration of 25 mg/kg of the compound.; format: ADME, organism-based, Canis lupus familiaris; parameters: dose 25 mg/kg, route intravenous; settings: dog, in vivo, read-out: Vdss; in short: as §2
[19] = Percent bioavailability (F%) was determined in dogs fed after oral administration of 25 mg/kg of the compound; format: ADME, organism-based, Canis lupus familiaris; settings: dog, in vivo; in short: as §2
[20] = Time of maximum plasma concentration (Tmax) was determined in fasted dogs after oral administration of 25 mg/kg of the compound.; format: ADME, organism-based, Canis lupus familiaris; parameters: dose 25 mg/kg, route oral; settings: dog; in short: as §2
[21] = biological target: Human immunodeficiency virus type 1 protease (Human immunodeficiency virus 1) (UniProt Q72874); experiment: Inhibition of recombinant HIV-1 protease (NY-5) using 50 nM

Row | inhibition [2] [%] | inhibition [6] [%] | SMILES | CC50 [5] [nM] | Ki [7] [nM] | IC50 (CEM-SS) [nM] | also measured
1 | – | – | CS[C@H](NC(=O)COc1cccc2cnccc12)C(=O)N[C@@H](Cc1ccccc1)[C@H](O)C(=O)N1CSC[C@H]1C(=O)NC(C)(C)C | > 20000 | 0.74 | 34 | –
2 | – | – | Cc1ccccc1CNC(=O)[C@@H]1CSCN1C(=O)[C@@H](O)[C@H](Cc1ccccc1)NC(=O)c1cccc(O)c1C | > 20000 | 8.9 | > 200 | bioavailability [1]: 32.3%; Tmax [3]: 0.5 h; Cmax [4]: 770 nM; half-life [8]: 0.683 h
3 | 76 | – | CC(C)(C)NC(=O)[C@@H]1CSCN1C(=O)[C@@H](O)[C@H](Cc1ccccc1)NC(=O)c1cccc(O)c1 | – | – | – | –
4 | 92 | 17 | CCCc1c(O)cccc1C(=O)N[C@@H](Cc1ccccc1)[C@H](O)C(=O)N1CSC[C@H]1C(=O)NC(C)(C)C | – | – | – | –
5 | – | 88 | Cc1c(O)cccc1C(=O)N[C@@H](Cc1ccccc1)[C@H](O)C(=O)N1CSC(C)(C)[C@H]1C(=O)NCc1ccccc1C(F)(F)F | – | – | – | –
6 | 44 | – | Cc1ccc(OCC(=O)N[C@@H](Cc2ccccc2)[C@H](O)C(=O)N2CSC[C@H]2C(=O)NC(C)(C)C)cc1 | – | – | – | –
7 | – | 75 | Cc1cccc(C)c1CNC(=O)[C@@H]1CSCN1C(=O)[C@@H](O)[C@H](Cc1ccccc1)NC(=O)c1cccc(O)c1C | – | 4.8 | – | –
8 | 48 | – | CC(C)(C)NC(=O)[C@@H]1CSCN1C(=O)[C@@H](O)[C@H](Cc1ccccc1)NC(=O)COc1ccccc1 | – | – | – | –
9 | 98 | 46 | CCc1c(O)cccc1C(=O)N[C@@H](Cc1ccccc1)[C@H](O)C(=O)N1CSC[C@H]1C(=O)NC(C)(C)C | – | 22.2 | – | bioavailability [1]: 36.2%; Tmax [3]: 0.5 h; Cmax [4]: 1730 nM; half-life [8]: 1.23 h
10 | – | – | CS[C@H](NC(=O)COc1cccc2cnccc12)C(=O)N[C@@H](Cc1ccccc1)[C@H](O)C(=O)N1CSC(C)(C)[C@H]1C(=O)NC(C)(C)C | > 20000 | 0.088 | 6 | –
11 | 94 | 32 | CCc1cccc(C)c1OCC(=O)N[C@@H](Cc1ccccc1)[C@H](O)C(=O)N1CSC[C@H]1C(=O)NC(C)(C)C | – | – | – | –
12 | – | 13 | Cc1ccc(CNC(=O)[C@@H]2CSCN2C(=O)[C@@H](O)[C@H](Cc2ccccc2)NC(=O)c2cccc(O)c2C)cc1 | – | – | – | –
13 | 62 | – | CCc1cccc(CC)c1OCC(=O)N[C@@H](Cc1ccccc1)[C@H](O)C(=O)N1CSC[C@H]1C(=O)NC(C)(C)C | – | – | – | –
14 | 38 | – | Cc1cccc(OCC(=O)N[C@@H](Cc2ccccc2)[C@H](O)C(=O)N2CSC[C@H]2C(=O)NC(C)(C)C)c1 | – | – | – | –
15 | 75 | – | Cc1ccccc1C(=O)N[C@@H](Cc1ccccc1)[C@H](O)C(=O)N1CSC[C@H]1C(=O)NC(C)(C)C | – | – | – | –
16 | 52 | – | CC(C)(C)NC(=O)[C@@H]1CSCN1C(=O)[C@@H](O)[C@H](Cc1ccccc1)NC(=O)c1ccccc1 | – | – | – | –
17 | – | – | Cc1c(O)cccc1C(=O)N[C@@H](Cc1ccccc1)[C@H](O)C(=O)N1CSC[C@H]1C(=O)NCc1ccccc1 | – | 59 | – | inhibition [21]: 43%
18 | 82 | – | Cc1ccccc1OCC(=O)N[C@@H](Cc1ccccc1)[C@H](O)C(=O)N1CSC[C@H]1C(=O)NC(C)(C)C | – | – | – | –
19 | 97 | 35 | CCCc1cccc(C)c1OCC(=O)N[C@@H](Cc1ccccc1)[C@H](O)C(=O)N1CSC[C@H]1C(=O)NC(C)(C)C | – | – | – | –
20 | 81 | – | Cc1c(N)cccc1C(=O)N[C@@H](Cc1ccccc1)[C@H](O)C(=O)N1CSC[C@H]1C(=O)NC(C)(C)C | – | – | – | –
21 | – | 18 | Cc1cccc(CNC(=O)[C@@H]2CSCN2C(=O)[C@@H](O)[C@H](Cc2ccccc2)NC(=O)c2cccc(O)c2C)c1 | – | – | – | –
22 | – | 97 | CCc1c(O)cccc1C(=O)N[C@@H](Cc1ccccc1)[C@H](O)C(=O)N1CSC(C)(C)[C@H]1C(=O)NCc1ccccc1C | > 20000 | 0.19 | 11 | bioavailability [1]: 10%; Tmax [3]: 0.167 h; Cmax [4]: 230 nM; half-life [8]: 2.1 h

Row | SMILES | inhibition [2] [%] | inhibition [6] [%] | CC50 [5] [nM] | Ki [7] [nM] | IC50 (CEM-SS) [nM] | also measured
23 | Cc1c(O)cccc1C(=O)N[C@@H](Cc1ccccc1)[C@H](O)C(=O)N1CSC(C)(C)[C@H]1C(=O)NC(C)(C)C | 99 | 88 | > 20000 | 5.14 | 19 | bioavailability [1]: 39.4%; Tmax [3]: 0.5 h; Cmax [4]: 2600 nM; half-life [8]: 1.38 h
24 | CCc1c(O)cccc1C(=O)N[C@@H](Cc1ccccc1)[C@H](O)C(=O)N1CSC(C)(C)[C@H]1C(=O)NC(C)(C)C | 99 | 84 | > 20000 | 2.24 | 92 | bioavailability [1]: 37%; Tmax [3]: 0.5 h; Cmax [4]: 1160 nM; half-life [8]: 1.4 h
25 | Cc1cccc(C)c1OCC(=O)N[C@@H](Cc1ccccc1)[C@H](O)C(=O)N1CSC(C)(C)[C@H]1C(=O)NC(C)(C)C | 97 | 35 | > 20000 | 1.4 | > 200 | –
26 | Cc1c(O)cccc1C(=O)N[C@@H](Cc1ccccc1)[C@H](O)C(=O)N1CSC[C@H]1C(=O)NC(C)(C)C | 97 | 36 | > 20000 | 24.9 | > 200 | bioavailability [1]: 33.9%; Tmax [3]: 0.5 h; Cmax [4]: 2910 nM; half-life [8]: 0.983 h
27 | Cc1c(O)cccc1C(=O)N[C@@H](Cc1ccccc1)[C@H](O)C(=O)N1CSC(C)(C)[C@H]1C(=O)NCc1ccccc1Cl | – | 95 | > 20000 | 0.29 | 34 | –
28 | Cc1ccccc1CNC(=O)[C@H]1N(C(=O)[C@@H](O)[C@H](Cc2ccccc2)NC(=O)c2cccc(O)c2C)CSC1(C)C | – | 96 | > 20000 | 0.33 | 7 | AUC (Canis familiaris [9]): 19.1 µM·h; clearance [10]: 14.7 mL/min/kg; bioavailability [1]: 41.6%; Tmax [3]: 1 h; AUC (Canis familiaris [11]): 16.8 µM·h; Cmax [12]: 5300 nM; bioavailability [13]: 37.1%; AUC (Canis familiaris [14]): 51.6 µM·h; Cmax [4]: 700 nM; Cmax [15]: 4020 nM; Tmax [16]: 1.5 h; half-life [17]: 1.57 h; Vd [18]: 1.58 L/kg; bioavailability [19]: 32.6%; Tmax [20]: 1 h; half-life [8]: 1.55 h
29 | Cc1cccc(C)c1OCC(=O)N[C@@H](Cc1ccccc1)[C@H](O)C(=O)N1CSC[C@H]1C(=O)NC(C)(C)C | 95 | 56 | > 20000 | 21.7 | > 200 | –
